The list is not random: actives were taken first. Their share in the collection is about 4.1%.
KCC2 mod: modulates chloride dependent transport by human KCC2. Q9H2X9. KCC2 cells, thallium flux FluoZin-2 fluorescence. B-score of Tl+ flux slope (higher = more flux/activation; lower = inhibition) at 10 µM. 190,000 compounds, 2.2% hits. AID 1456;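 active = thallium flux slope and its plate-corrected score both differing from the plate sample mean at a set confidence after two filtering rounds, in either direction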;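 also: slope of fluorescence scaled to starting intensity during 10 to 20 s after thallium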
Target sequence (Q9H2X9 whole entry, looked up): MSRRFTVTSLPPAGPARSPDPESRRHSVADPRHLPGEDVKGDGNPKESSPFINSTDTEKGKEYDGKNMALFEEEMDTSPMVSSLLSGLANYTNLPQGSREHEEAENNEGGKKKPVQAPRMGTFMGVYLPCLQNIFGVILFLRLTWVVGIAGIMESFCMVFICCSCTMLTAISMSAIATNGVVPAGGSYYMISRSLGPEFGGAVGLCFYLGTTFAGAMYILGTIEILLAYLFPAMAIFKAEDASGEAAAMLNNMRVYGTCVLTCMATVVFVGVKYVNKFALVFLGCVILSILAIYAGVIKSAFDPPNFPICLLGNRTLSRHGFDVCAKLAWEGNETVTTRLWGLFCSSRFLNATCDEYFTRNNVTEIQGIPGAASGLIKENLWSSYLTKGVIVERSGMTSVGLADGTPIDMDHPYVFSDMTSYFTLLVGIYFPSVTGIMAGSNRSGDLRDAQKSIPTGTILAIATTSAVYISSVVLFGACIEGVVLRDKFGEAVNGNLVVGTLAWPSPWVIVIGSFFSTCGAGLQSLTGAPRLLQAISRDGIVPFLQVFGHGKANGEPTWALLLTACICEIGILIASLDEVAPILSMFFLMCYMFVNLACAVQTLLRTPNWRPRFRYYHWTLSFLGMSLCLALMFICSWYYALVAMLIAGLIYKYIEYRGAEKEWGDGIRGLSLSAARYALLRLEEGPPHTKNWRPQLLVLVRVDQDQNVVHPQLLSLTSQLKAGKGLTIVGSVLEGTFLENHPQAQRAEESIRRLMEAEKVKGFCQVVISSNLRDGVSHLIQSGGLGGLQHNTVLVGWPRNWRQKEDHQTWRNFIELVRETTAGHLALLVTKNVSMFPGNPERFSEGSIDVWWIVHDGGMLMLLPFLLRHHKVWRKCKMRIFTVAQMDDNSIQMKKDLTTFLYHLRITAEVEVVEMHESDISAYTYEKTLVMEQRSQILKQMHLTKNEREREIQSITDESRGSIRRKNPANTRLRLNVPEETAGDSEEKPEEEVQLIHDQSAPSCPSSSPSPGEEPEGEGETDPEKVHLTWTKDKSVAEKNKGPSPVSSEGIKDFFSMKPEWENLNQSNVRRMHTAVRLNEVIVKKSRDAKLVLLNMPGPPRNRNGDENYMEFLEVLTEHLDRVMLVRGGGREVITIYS
hERG rescue: compounds protecting human hERG from proarrhythmic drug block | CHO-hERG, FluxOR thallium flux, dofetilide IC70 present | activation (rescue from dofetilide block), less the hit threshold, % at 10 µM | 310,000 compounds, 0.51% hits | AID 1511;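 active = activation above the mean of controls blocked by dofetilide plus 5 SD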;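 also: thallium influx through hERG after potassium depolarization seen as dye fluorescence rise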
KCNQ1 pot: human KCNQ1 channel potentiation or activation | CHO-K1 KCNQ1, thallium flux FluxOR fluorescence; hits give high values | P51787 | B-score at 10 µM | 310,000 compounds, 0.35% hits | AID 2648;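 active = fluorescence ratio B-score, a plate-corrected score, at least three library SD, with initial intensity B-score within 5 SD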
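Assay system: stable KCNQ1 CHO-K1 line; medium: assay buffer, equal DMSO in all wells; timing: 90 min dye loading and 20 min compound exposure, both at room temperature; technique: kinetic FluxOR thallium fluorescence, 10-s 1-Hz baseline, 110-s post-stimulus read; read-out basis: B score of baseline-normalized fluorescence ratio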
KCNK9 inh: inhibitors of human KCNK9 two-pore domain potassium channel | Q9NPC2 | HEK293 KCNK9, FluxOR thallium flux fluorescence; hits give low values | B-score at 10 µM | 310,000 compounds, 1.2% hits;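 active = ratio B-score over 3 SD below the library mean, with starting fluorescence within 5 SD of its mean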;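 also: negative B-score means less thallium flux so channel inhibition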
KCNK3 block: human KCNK3 channel inhibition, primary screen. 340,000 compounds, 0.84% hits. CHO-KCNK3 thallium flux, FluxOR fluorescence; hits give low values. B-score at 10 µM. AID 602410;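 active = B-score under library mean minus 4 SD, starting fluorescence ratio at most library mean plus 5 SD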;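 also: more negative B-score means stronger inhibition of thallium flux through KCNK3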
KCNQ1 block: human KCNQ1 channel inhibition; CHO-K1 KCNQ1, FluxOR thallium flux fluorescence; hits give high values; 310,000 compounds, 1.3% hits; P51787; B-score at 10 µM; AID 2642;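 active = compounds whose thallium flux B-score, printed positive for inhibition, exceeds three library SD while starting fluorescence stays within three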;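 also: channel opened by potassium depolarization with thallium stimulus after 20 min compound exposure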
KCC2 sec1: confirmation of human KCC2 transport modulators; normalised thallium flux (F/F0 slope) at 10 µM; HEK293-KCC2, thallium flux, FluoZin2 fluorescence; hits give high values; shares compounds with KCC2 mod; 3,700 compounds, 15% hits; AID 1713;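 active = thallium flux slope above the same plate's solvent-only control mean plus 3 SD; inconclusive = the two replicate wells disagree; inactive = no significant difference from solvent-only control wells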
KCC2 bumet counter: bumetanide-insensitive thallium flux in KCC2 cells with ouabain, counter-screen; shares compounds with KCC2 mod; HEK293-KCC2 + bumetanide/ouabain, thallium flux FluoZin2; hits give high values; normalized thallium flux at 10 µM; 3,700 compounds, 49% hits; AID 1714;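 active = thallium entry rate above the same plate's blocked-transporter control wells by more than 3 SD; inconclusive = the two repeat wells disagree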;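 also: raw slope of fluorescence over initial fluorescence between 10 and 20 s after thallium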
KCC2 secondary2: KCC2 (human) modulation, second secondary assay; AID 1715; shares compounds with KCC2 mod; 3,700 compounds, 23% hits; normalized thallium flux at 10 µM; HEK293-KCC2, thallium flux FluoZin2 fluorescence; actives lie on both sides; F/F0 rise rate, 10–20 s post-thallium;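 active = thallium flux slope more than 3 SD above or below the plate's solvent-only control mean, mostly below; inconclusive = the two repeat wells disagreed; inactive = no significant shift from solvent-only controls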;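 also: raw slope with 0.1% DMSO as baseline and bumetanide as block control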
HEK293 Tl flux: acts in parental HEK cells, KCC2 counter-screen | shares compounds with KCC2 mod | HEK293 parental cells, thallium flux FluoZin2, ouabain; baseline-ratio fluorescence slope, 10–20 s after thallium | thallium flux rate (normalised fluorescence) at 10 µM | 3,700 compounds, 46% hits | AID 1716;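 active = thallium flux rate significantly above the same plate's solvent-only control wells, beyond their mean plus 3 SD; inconclusive = the two replicate wells gave conflicting results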
KCC2 retest ouab: modulates human KCC2 on retest with ouabain; HEK293-KCC2, thallium flux FluoZin2 fluorescence; bidirectional: low = inhibitor, high = activator; shares compounds with KCC2 mod; 3,700 compounds, 48% hits; AID 1717; raw Tl+ flux slope (below DMSO = inhibition, above = activation) at 10 µM;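 active = thallium flux slope beyond 3 SD from same-plate DMSO control mean in most replicates, usually higher, sometimes lower; inconclusive = repeat tests gave conflicting results; inactive = no significant difference from controls in most replicates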;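 also: slope of initial-normalized fluorescence between seconds 10 and 20 after thallium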
HEK counter2: acts in parental HEK cells, second KCC2 counter-screen; shares compounds with KCC2 mod; HEK293 parental, thallium flux FluoZin-2 fluorescence slope; thallium flux slope at 10 µM; 3,700 compounds, 33% hits; AID 1718;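 active = thallium flux slope above the same plate's solvent-control mean plus 3 SD in both duplicate wells; inconclusive = duplicate wells that disagreed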;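 also: run without ouabain in cells lacking the KCC2 cotransporter; slope of fluorescence scaled to its starting value between 10 and 20 s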
Starred values were filed as active, the others as inactive; i = inactive; ? = inconclusive; nt = not tested or not shown.

SMILES	KCC2 mod	hERG rescue	KCNQ1 pot	KCNK9 inh	KCNK3 block	KCNQ1 block	KCC2 sec1	KCC2 bumet counter	KCC2 secondary2	HEK293 Tl flux	KCC2 retest ouab	HEK counter2
O=C(O)c1ccc(N2CCCCS2(=O)=O)cc1	nt	-5	i	i	i	i	0.0057	0.0049	0.026*	0.0082	0.019	0.012
COc1ccc(C(=O)Nc2nnc(Cc3ccccc3)s2)c(OC)c1	nt	-4	i	i	i	i	nt	nt	nt	nt	nt	nt
CCCCCCCCCCNC(=O)C(=O)Nc1ccccn1	nt	-4	i	i	i	i	0.011	0.0068	0.033	0.0098*	0.02	0.013*
CC(NCc1ccc(F)cc1)C(=O)Nc1cc(S(=O)(=O)N2CCCCC2)ccc1Cl (configuration not stated)	-4.7*	-5	i	i	i	i	0.01	0.008*	?	0.0064	0.016*	0.01
Cc1ccc(N(Cc2cc3ccc(C)cc3[nH]c2=O)S(=O)(=O)c2ccccc2)cc1	nt	-6	i	i	i	i	nt	nt	nt	nt	nt	nt
CSC1=NSC2=NC(=O)/C(=C/c3coc4ccccc4c3=O)C(=N)N12	i	nt	nt	nt	i	nt	nt	nt	nt	nt	nt	nt
CCOC(=O)c1ccc(N2CN(C3CCCCC3)CNC2=S)cc1	-0.051	1	i	i	i	i	0.0073	0.0049	0.03	0.0085	0.019	0.012
O=C(CC1C[C@H](C(=O)N2CCOCC2)[C@@]2(CCC3CCCC3)c3[nH]c4ccccc4c3CCN2C1=O)NCc1ccco1 (some centres not stated)	nt	nt	nt	nt	i	nt	nt	nt	nt	nt	nt	nt
COc1ccccc1NS(=O)(=O)c1cccc2cccnc12	2.7*	1	i	i	i	i	0.0093	0.014*	0.035	?	0.023	?
Cc1ccc(S(=O)(=O)N(C)c2ccc(OC(=O)COc3ccccc3)cc2)cc1	nt	nt	nt	nt	i	nt	nt	nt	nt	nt	nt	nt
Cc1ccc(S(=O)(=O)N2CCCCC2)cc1NC(=O)CSc1nnc(C2CC2)n1C	nt	nt	nt	nt	i	nt	nt	nt	nt	nt	nt	nt
Cc1ccc(NC(=S)N=Nc2c(O)[nH]c3ccccc23)cc1	4.3*	-5	i	i	i	i	0.0076	0.018*	0.033	0.02*	0.032*	0.013*
CSC(=S)N/N=C/c1ccc(Br)cc1	68*	19*	41*	i	i	i	0.026*	0.088*	0.048*	0.037*	0.046*	0.038*
CCCCCn1nc(C(=O)N(CC)c2c(N)n(CCCC)c(=O)[nH]c2=O)c2ccccc2c1=O	nt	nt	nt	nt	i	nt	nt	nt	nt	nt	nt	nt
O=C(NC(Cc1ccccc1)C(=O)OCC(=O)N1CCc2ccccc21)c1ccco1 (configuration not stated)	-3.7*	-12	i	i	i	i	0.015	0.005	0.022*	0.007	0.015	0.0097
Brc1ccccc1-c1nnc(COc2cccc3cccnc23)o1	-3*	-15	i	i	i	i	0.0069	0.0062	0.031	0.0063	0.038*	0.0096
O=C1c2ccccc2C(=O)N1CCCCN(C(=O)c1ccc(Cl)s1)c1ccc(Cl)cc1	-0.031	-7	i	i	i	i	nt	nt	nt	nt	nt	nt
Cc1cccn2c(=O)nc(SCC(=O)N3CCC(Cc4ccccc4)CC3)nc12	nt	-22	i	i	i	i	nt	nt	nt	nt	nt	nt
COc1cc(OC)cc(-c2cc3nc(C)c(CCC(=O)Nc4nc(C)cs4)c(C)n3n2)c1	-0.066	0	i	i	i	i	nt	nt	nt	nt	nt	nt
COC(=O)c1cccc(C23CC4(C2)[C@H](CN(Cc2cccnc2)[C@@H]4c2ccccc2)C3c2ccc(C(F)(F)F)cc2)c1 (some centres not stated)	-3.2*	-7	i	i	nt	i	?	0.0085*	0.032	0.0087	0.022	0.011
Cc1nn(-c2ccccc2)c2sc(-c3n[nH]c(=S)o3)cc12	6.3*	-9	i	i	i	i	0.014*	0.028*	0.032	0.014*	?	0.013*
Oc1[nH]c2ccc(Br)cc2c1N=NC(=S)Nc1ccc(F)cc1	25*	-13	i	i	i	i	0.0062	0.033*	?	0.015*	0.031*	0.018*
O=c1c2cc3c(cc2[nH]c(=S)n1C1CCN(Cc2ccccc2)CC1)OCO3	18*	-11	i	i	i	i	0.011*	0.061*	0.033	0.017*	0.044*	0.011*
CC(Cl)C(=O)N1c2ccccc2CCc2ccccc21 (configuration not stated)	nt	-10	i	i	i	i	nt	nt	nt	nt	nt	nt
Cc1cc(C)n(-c2nc(SCC(=O)Nc3nccs3)c3c4c(sc3n2)COC(C)(C)C4)n1	4.4*	-2	i	i	i	i	0.0096	0.022*	0.032	0.019*	0.026*	0.013*
O=C(CSc1ccc2ccccc2c1)N1CCN(c2ccc(O)cc2)CC1	-1.1	-2	i	i	i	i	nt	nt	nt	nt	nt	nt
CN(Cc1cccs1)C(=O)COc1cccc2c1OC(C)(C)C2	nt	nt	nt	nt	i	nt	nt	nt	nt	nt	nt	nt
O=C(O)CCNc1cc2ccccc2cc1C(=O)O	5.6*	-8	i	i	i	i	0.0063	0.0048	0.031	0.0075	0.02	0.011
O=C(Nc1cnc2ccccc2c1)c1ccncc1	0.21	-8	i	i	i	i	nt	nt	nt	nt	nt	nt
O=C(NC(=S)NCCC1=CCCCC1)c1ccco1	79*	30*	27*	i	i	i	0.034*	0.16*	0.046*	?	0.11*	0.037*

Compound activity as filed in PubChem.
